In ChEMBL document CHEMBL1122290, “N-(substituted-phenyl)-D-glycopyranosylamines and their O-acetyl derivatives as potential modifiers of the formation of glycosaminoglycans” (1983):

The compounds below were run on B16 (assay: In vitro compound's ability to inhibit the replication of cultured B16 melanoma cells). Conditions: Mus musculus, read-out: ID50 (the source's name).
Assay type: functional
In short: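 B16/F10 melanoma cells, kept as monolayers at 37 °C in Eagle's MEM with Hanks' salts plus 10% fetal calf serum, were seeded from exponential growth at 1.5 to 3 × 10⁵ cells per 25-cm² flask. Compound (0.1 μM–0.1 mM) was added at seeding. After 72 h, cells were trypsinized and counted electronically. ID50 was read graphically from at least two replicate experiments.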

Structure (SMILES) | IC50 [µM]
O=C(O)c1ccc(N[C@@H]2OC(CO)[C@@H](O)C(O)[C@@H]2O)cc1 (stereo partly drawn) | 100
CC(=O)OC1[C@@H](OC(C)=O)CO[C@@H](Nc2ccc(C(=O)O)cc2)[C@@H]1OC(C)=O (stereo partly drawn) | 4
CC(=O)OCC1O[C@@H](Nc2ccc(C(=O)O)cc2)[C@@H](OC(C)=O)C(OC(C)=O)[C@@H]1OC(C)=O (stereo partly drawn) | 18
O=C(O)c1ccc(N[C@@H]2OC[C@@H](O)C(O)[C@H]2O)cc1 (stereo partly drawn) | 100
CC(=O)OC1[C@@H](OC(C)=O)C(C)O[C@@H](Nc2ccc(C(=O)O)cc2)[C@H]1OC(C)=O (stereo partly drawn) | 20
CC(=O)OCC1O[C@@H](Nc2ccc(C(=O)O)cc2)[C@@H](OC(C)=O)C(OC(C)=O)[C@H]1OC(C)=O (stereo partly drawn) | 49
CC1O[C@@H](Nc2ccc(C(=O)O)cc2)[C@@H](O)C(O)[C@H]1O (stereo partly drawn) | 37
O=C(O)c1ccc(N[C@@H]2O[C@H](CO)[C@H](O)[C@H](O)[C@H]2O)cc1 | 30
O=C(O)c1ccc(N[C@@H]2O[C@H](CO)[C@@H](O)[C@H](O)[C@H]2O)cc1 | 100
O=C(O)c1ccc(N[C@@H]2O[C@H](CO)[C@@H](O)[C@H](O)[C@@H]2O)cc1 | 39
CC(=O)OC(=O)c1ccc(N[C@@H]2OC[C@@H](OC(C)=O)C(OC(C)=O)[C@@H]2OC(C)=O)cc1 (stereo partly drawn) | 25
O=C(O)c1ccc(N[C@@H]2OC[C@@H](O)C(O)[C@@H]2O)cc1 (stereo partly drawn) | 38
CC(=O)OCC1O[C@@H](Nc2ccc(C(=O)OC(C)=O)cc2)[C@H](OC(C)=O)C(OC(C)=O)[C@@H]1OC(C)=O (stereo partly drawn) | 25
